ChEMBL document CHEMBL1156183, “Identification of very potent inhibitor of human aminopeptidase N (CD13)” (Bioorg Med Chem Lett, 2010)

Experiments:
[1] = target: T1, Aminopeptidase N (Sus scrofa) (UniProt P15145); test: Inhibition of pig aminopeptidase N assessed as ACC fluorophore released after 30 mins using Alanine ACC as substrate
T1 sequence (whole entry): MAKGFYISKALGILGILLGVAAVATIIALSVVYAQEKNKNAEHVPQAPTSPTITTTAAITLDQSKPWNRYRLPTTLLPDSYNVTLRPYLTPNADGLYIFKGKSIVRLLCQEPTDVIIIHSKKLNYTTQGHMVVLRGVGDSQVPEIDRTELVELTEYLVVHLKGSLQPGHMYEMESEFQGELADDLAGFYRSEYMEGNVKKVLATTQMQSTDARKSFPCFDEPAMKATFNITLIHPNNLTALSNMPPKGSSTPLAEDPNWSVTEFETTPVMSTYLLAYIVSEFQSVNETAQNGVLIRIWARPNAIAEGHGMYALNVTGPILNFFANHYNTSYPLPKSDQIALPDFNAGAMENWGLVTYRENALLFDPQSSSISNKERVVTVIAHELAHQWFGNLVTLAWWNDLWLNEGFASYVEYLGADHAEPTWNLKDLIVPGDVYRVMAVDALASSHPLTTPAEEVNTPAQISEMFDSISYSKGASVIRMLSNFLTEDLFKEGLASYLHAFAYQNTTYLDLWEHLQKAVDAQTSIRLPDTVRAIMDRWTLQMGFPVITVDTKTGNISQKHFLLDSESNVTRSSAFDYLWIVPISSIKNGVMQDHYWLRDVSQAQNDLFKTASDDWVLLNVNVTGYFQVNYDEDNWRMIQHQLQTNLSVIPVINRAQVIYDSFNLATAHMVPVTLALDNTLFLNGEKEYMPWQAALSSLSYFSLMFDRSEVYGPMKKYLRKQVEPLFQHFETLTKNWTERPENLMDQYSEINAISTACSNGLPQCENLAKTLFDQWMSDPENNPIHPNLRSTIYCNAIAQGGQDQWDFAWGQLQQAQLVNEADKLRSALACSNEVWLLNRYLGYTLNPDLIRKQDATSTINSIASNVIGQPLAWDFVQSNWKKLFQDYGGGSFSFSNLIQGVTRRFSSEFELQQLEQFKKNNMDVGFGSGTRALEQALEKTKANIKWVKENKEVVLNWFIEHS
Method in brief: (§1)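 Enzyme (0.45 nM) preincubated 30 min at 37 C with phosphinate inhibitor (eight concentrations) in 100 mM Tris-HCl pH 7.5 (buffer made at 20 C), final DMSO 1%. Ala-ACC added at 50 uM final. ACC release read continuously in kinetic mode, ex 355/em 460 nm. IC50 values are means of two experiments.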

[2] = target: T2, Aminopeptidase N (Rattus norvegicus) (UniProt P15684); test: Inhibition of rat aminopeptidase N assessed as ACC fluorophore released after 30 mins using Alanine ACC as substrate; method in brief: as §1
T2 sequence (whole entry): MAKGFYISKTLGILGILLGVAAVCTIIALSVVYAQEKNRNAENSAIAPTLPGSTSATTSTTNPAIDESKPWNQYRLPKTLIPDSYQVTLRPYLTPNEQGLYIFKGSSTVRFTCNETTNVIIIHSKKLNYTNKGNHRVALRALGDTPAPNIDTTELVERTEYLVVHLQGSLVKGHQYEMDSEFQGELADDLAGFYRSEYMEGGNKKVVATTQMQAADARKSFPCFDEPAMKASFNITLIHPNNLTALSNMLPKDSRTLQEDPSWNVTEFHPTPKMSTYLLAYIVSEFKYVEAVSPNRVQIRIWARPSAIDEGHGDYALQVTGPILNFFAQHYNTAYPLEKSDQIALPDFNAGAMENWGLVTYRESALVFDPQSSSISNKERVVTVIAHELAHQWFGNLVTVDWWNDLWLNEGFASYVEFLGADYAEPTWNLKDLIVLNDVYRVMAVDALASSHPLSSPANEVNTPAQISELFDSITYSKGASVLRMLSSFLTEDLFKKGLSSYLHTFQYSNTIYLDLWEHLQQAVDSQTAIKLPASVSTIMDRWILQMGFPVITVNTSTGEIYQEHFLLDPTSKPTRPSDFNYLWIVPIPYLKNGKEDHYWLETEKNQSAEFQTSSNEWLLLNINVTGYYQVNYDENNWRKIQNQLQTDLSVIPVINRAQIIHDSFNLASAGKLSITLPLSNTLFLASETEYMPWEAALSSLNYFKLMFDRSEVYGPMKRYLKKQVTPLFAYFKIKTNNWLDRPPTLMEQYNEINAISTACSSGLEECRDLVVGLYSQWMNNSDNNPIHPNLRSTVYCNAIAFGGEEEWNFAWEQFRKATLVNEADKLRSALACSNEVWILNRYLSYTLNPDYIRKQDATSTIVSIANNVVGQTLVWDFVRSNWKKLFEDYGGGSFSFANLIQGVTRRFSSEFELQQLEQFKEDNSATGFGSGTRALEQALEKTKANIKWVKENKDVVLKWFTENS

[3] = Selectivity ratio of IC50 for pig aminopeptidase N to the IC50 for human aminopeptidase N
[4] = Selectivity ratio of IC50 for rat aminopeptidase N to the IC50 for human aminopeptidase N

IC50 [1]	IC50 [2]	Ratio IC50 [3]	Ratio IC50 [4]	Structure (SMILES)
1450 nM	1350 nM			CCCNC(=S)P(=O)(O)C(N)CCc1ccccc1 (centres undefined)
4800 nM	8950 nM			CC(C)CNC(=S)P(=O)(O)C(N)C(C)C (centres undefined)
1000 nM	920 nM			CC(C)CC(N)P(=O)(O)C(O)CCc1ccccc1 (centres undefined)
4200 nM	5400 nM			CC(C)CC(N)P(=O)(O)C(=S)NCCc1ccccc1 (centres undefined)
2800 nM	5100 nM			CC(C)CC(N)P(=O)(O)C(=S)NCc1ccccc1 (centres undefined)
2300 nM	2500 nM			NC(CCc1ccccc1)P(=O)(O)C(=S)NCc1ccccc1 (centres undefined)
220 nM	400 nM			NC(CCc1ccccc1)P(=O)(O)C(O)CCc1ccccc1 (centres undefined)
1200 nM	3500 nM			CC(C)c1ccc(C(O)P(=O)(O)C(C)N)cc1 (centres undefined)
1650 nM	2500 nM			CCC(N)P(=O)(O)C(=S)NCCCSC (centres undefined)
> 20000 nM	> 20000 nM			CCCCC(N)P(=O)(O)C(=S)NCc1ccccc1C(=O)OC (centres undefined)
> 20000 nM	> 20000 nM			COc1ccc(CNC(=S)P(=O)(O)C(C)N)cc1 (centres undefined)
1600 nM	2100 nM			CCCC(N)P(=O)(O)C(=S)NCc1ccccc1 (centres undefined)
660 nM	1600 nM			NC(Cc1ccccc1)P(=O)(O)C(O)CCc1ccccc1 (centres undefined)
360 nM	610 nM			CCCCC(N)P(=O)(O)C(=S)NCCCSC (centres undefined)
> 20000 nM	> 20000 nM			CCCC(N)P(=O)(O)C(=S)NCc1ccc(C(=O)OCC)cc1 (centres undefined)
1300 nM	2400 nM			CCC(N)P(=O)(O)C(O)CCc1ccccc1 (centres undefined)
500 nM	1100 nM			CC(C)C(N)P(=O)(O)C(O)CCc1ccccc1 (centres undefined)
1400 nM	1700 nM			CCCCCCNC(=S)P(=O)(O)C(N)CC(C)C (centres undefined)
1550 nM	1650 nM			CSCCCNC(=S)P(=O)(O)C(N)CCc1ccccc1 (centres undefined)
2650 nM	2650 nM	4	4	COc1ccc(CNC(=S)P(=O)(O)C(N)CCc2ccccc2)cc1 (centres undefined)
> 20000 nM	> 20000 nM			CCCC(N)P(=O)(O)C(=S)NCc1ccccc1C(=O)OC (centres undefined)
210 nM	520 nM			CCCCC(N)P(=O)(O)C(O)CCc1ccccc1 (centres undefined)
5200 nM	8700 nM			CC(N)P(=O)(O)C(=S)NCCc1ccccc1 (centres undefined)

IC50 [1]	IC50 [2]	Ratio IC50 [3]	Ratio IC50 [4]	Structure (SMILES)
620 nM	1100 nM			CCCCC(N)P(=O)(O)C(=S)NCc1ccccc1 (centres undefined)
> 20000 nM	> 20000 nM			CCOC(=O)c1ccc(CNC(=S)P(=O)(O)C(N)CCc2ccccc2)cc1 (centres undefined)
48000 nM	15200 nM			CC(O)P(=O)(O)C(N)c1ccccc1 (centres undefined)
1700 nM	5050 nM			CCCCCCNC(=S)P(=O)(O)C(N)C(C)C (centres undefined)
1350 nM	2550 nM			CCCC(N)P(=O)(O)C(=S)NCCc1ccccc1 (centres undefined)
550 nM	460 nM			NC(c1ccccc1)P(=O)(O)C(O)c1ccccc1 (centres undefined)
10200 nM	21400 nM			CNC(=S)P(=O)(O)C(N)C(C)C (centres undefined)
250 nM	620 nM			CCCCC(N)P(=O)(O)C(=S)NCCc1ccccc1 (centres undefined)
> 20000 nM	> 20000 nM			CCCCC(N)P(=O)(O)C(=S)NCC(=O)OCc1ccccc1 (centres undefined)
1950 nM	1450 nM			CCCC(N)P(=O)(O)C(=S)NCCCSC (centres undefined)
2150 nM	2450 nM			CCCC(N)P(=O)(O)C(=S)NCc1ccc(OC)cc1 (centres undefined)
220 nM	460 nM			CCCCC(N)P(=O)(O)C(O)C(C)c1ccccc1 (centres undefined)
5800 nM	6200 nM			CCCCC(N)P(=O)(O)C(O)c1ccc(O)cc1 (centres undefined)
12000 nM	4700 nM			CC(C)CC(O)P(=O)(O)C(N)c1ccccc1 (centres undefined)
> 20000 nM	> 20000 nM			CCCC(N)P(=O)(O)C(=S)NCc1ccc(C(=O)O)cc1 (centres undefined)
240 nM	2200 nM			NC(c1ccccc1)P(=O)(O)C(O)CCc1ccccc1 (centres undefined)
2450 nM	3450 nM			CSCCCNC(=S)P(=O)(O)C(C)N (centres undefined)
> 20000 nM	> 20000 nM			CCOC(=O)c1ccc(CNC(=S)P(=O)(O)C(C)N)cc1 (centres undefined)
> 20000 nM	> 20000 nM			COC(=O)c1ccccc1CNC(=S)P(=O)(O)C(N)CC(C)C (centres undefined)
950 nM	1200 nM			CCCC(N)P(=O)(O)C(O)Cc1ccccc1 (centres undefined)
1900 nM	1450 nM			CC(N)P(=O)(O)C(=S)NCc1ccccc1 (centres undefined)
460 nM	1050 nM			CCCCC(N)P(=O)(O)C(=S)NCc1ccc(OC)cc1 (centres undefined)

Structure (SMILES)	IC50 [1]	IC50 [2]	Ratio IC50 [3]	Ratio IC50 [4]
CNC(=S)P(=O)(O)C(N)CC(C)C (centres undefined)	> 20000 nM	10800 nM		
